Screens deposited in PubChem BioAssay by several laboratories.
AHR activator: AHR activators, primary screen, cell-based, luminescence, luciferase reporter, human; activation, % at 5 µM; AID 2796, 2010; Aryl hydrocarbon receptor (Homo sapiens), P35869; 320,000 tested, 2.5% active; AHR-responsive luciferase reporter cells; in the data active = activation above about 47%;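 note: 0% = vehicle wells and 100% = reference agonist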
SENP1 inh: human SENP1 catalytic domain inhibitors, primary screen, biochemical, FRET, uHTS; inhibition, % at 10 µM; 360,000 tested, 0.21% active; Sentrin-specific protease 1 (Homo sapiens), Q9P0U3; recombinant SENP1 catalytic domain, CyPet-SUMO1-YPet FRET cleavage; AID 624204, 2012;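 active = inhibition at least 30% at 10 µM, raw YFP signal under a set limit, fluorescence ratio 0.5 to 1.5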;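 note: 0% = enzyme with DMSO and 100% = no enzyme wells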
Target sequence (Q9P0U3 419-644 limits assumed): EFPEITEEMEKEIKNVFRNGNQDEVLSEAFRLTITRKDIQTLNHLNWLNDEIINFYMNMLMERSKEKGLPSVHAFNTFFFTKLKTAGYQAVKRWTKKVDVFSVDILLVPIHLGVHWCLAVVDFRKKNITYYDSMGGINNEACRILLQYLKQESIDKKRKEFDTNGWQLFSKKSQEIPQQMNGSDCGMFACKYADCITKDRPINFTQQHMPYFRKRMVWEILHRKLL
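Test system: hSENP1 catalytic domain, recombinant; Amount: 20 pM final SENP1 enzyme; Medium: Tris pH 8 buffer plus EDTA, NaCl, BME, BSA, NP40, catalase; Schedule: 50 min enzyme reaction, room temperature, light-protected; Technique: FRET fluorescence in CFP and YFP emission channels; Controls: no-enzyme wells low, DMSO-plus-enzyme wells high control.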
GAA850 FXN act: FXN promoter activators, primary screen, cell-based, luciferase luminescence, HEK293 lucGAA850; 360,000 tested, 0.56% active; activation, % at 6 µM; HEK293 lucGAA850 FXN promoter luciferase reporter, 24 h; percent of 10 µM SAHA response;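 active = activation above the average of all compounds screened plus 3 SD, cutoff fixed separately per campaign, cut at about 7.5% in these data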;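 note: 0% = DMSO wells and 100% = 10 µM SAHA wells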
CTSL1 counter: Fasciola hepatica cathepsin L1 inhibitors, primary screen, counter-screen for PFM18AAP inhibitor project, biochemical, QFRET, fluorogenic peptide substrate | inhibition, % at 5.96 µM | recombinant F. hepatica cathepsin L1, Z-Leu-Arg-MCA fluorescence | AID 1906, 2009 | 300,000 tested, 0.49% active;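 active = inhibition above the mean of all tested compounds plus 3 SD, set per screening campaign, cut at about 17% in these data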;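 note: 0% = plate median of test compound wells and 100% = 1 µM Z-Phe-Ala-diazomethylketone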
M18AAP inhibitor: PfM18AAP inhibitors, malaria aminopeptidase, primary screen, biochemical, QFRET, recombinant enzyme; inhibition, % at 7.35 µM; 290,000 tested, 1.2% active; M18 aspartyl aminopeptidase (Plasmodium falciparum 3D7); H-Glu-NHMec fluorogenic cleavage;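 active = inhibition above the campaign mean inhibition over all tested compounds plus 3 SD, cut at about 28% in these data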;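 note: 0% = plate median of test compound wells and 100% = 2 mM ZnCl2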
HDAC3 inhib: HDAC3 deacetylase inhibitors, primary screen, biochemical, fluorescence, cell-free homogeneous. Histone deacetylase 3 (Homo sapiens), O15379. recombinant HDAC3, fluorogenic peptide/trypsin coupled. inhibition, % at 8.3 µM. 320,000 tested, 0.15% active. AID 2718, 2010; in the data active = inhibition above about 26%, passing the limit was not always enough
GAA30 counter: GAA30 FXN promoter activators, confirmation, counter-screen for GAA850 frataxin promoter activator project, cell-based, luminescence, HEK293, lucGAA30, triplicate; 1,900 tested, 66% active; HEK293 lucGAA30 FXN promoter luciferase, 24 h; DMSO = 0%, 5 µM ipriflavone = 100%; shares compounds with GAA850 FXN act; AID 588350, 2011; activation, % at 6 µM;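 active = mean activation above the mean of solvent-only control wells plus 3 SD, cut at about 22% in these data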;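 note: counterscreen of GAA850 promoter hits where activity marks nonselective or luminescence artifacts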
GAA850 confirm: FXN GAA850 promoter activators in reporter cells, confirmation, cell-based, luminescence, HEK293 lucGAA850, triplicate; shares compounds with GAA850 FXN act; HEK293 lucGAA850 FXN promoter luciferase reporter, 24 h; 100% = activation by SAHA; activation, % at 6 µM; 1,900 tested, 86% active; AID 588351, 2011;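 active = mean activation above a set limit taken from the primary screen, cut at about 8% in these data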;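 note: 0% = DMSO wells and 100% = 10 µM SAHA wells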
SENP1 conf: human SENP1 catalytic domain inhibitors, confirmation, biochemical, FRET endpoint, single concentration; shares compounds with SENP1 inh; recombinant SENP1, CyPet-SUMO1-YPet FRET cleavage; inhibition, % at 10 µM; 520 tested, 34% active; in the data active = inhibition mostly above about 35%, no sharp cut-off; inactive = mostly below about 32%;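 note: 0% = enzyme with DMSO and 100% = no enzyme control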
SENP1 kinetic: human SENP1 catalytic domain inhibitors, confirmation, biochemical, kinetic FRET, single concentration; recombinant SENP1, CyPet-SUMO1-YPet FRET kinetic cleavage; AID 651690, 2012; 520 tested, 26% active; inhibition, % at 10 µM; shares compounds with SENP1 inh; in the data active = inhibition mostly above about 32%, no sharp cut-off; inactive = mostly below about 29%;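 note: 0% = DMSO with enzyme and 100% = no enzyme substrate only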
* hit, by the source's call; / = no result shown. A selection: hits, their analogues and other compounds. The true share with any hit is near 4.2%.

SMILES	AHR activator	SENP1 inh	GAA850 FXN act	CTSL1 counter	M18AAP inhibitor	HDAC3 inhib	GAA30 counter	GAA850 confirm	others
Nc1cc(Cl)c2nonc2c1[N+](=O)[O-]	1	-9	43*	2	4	1	14	86*
CC(C)COC(=O)c1ccccc1C(=O)OCC(C)C	1	1	0	1	/	0	/	/
CC(=NNC(=S)N1CC2CCC(CC2)C1)c1nccs1	/	2	12*	/	/	/	-66	4
COCCOC(=O)c1c(N)n(Cc2ccccc2)c2nc3ccccc3nc12	13	-77	-1	6	22	-4	/	/
CN(C)[C@@H]1C(=O)C(C(N)=O)=C(O)[C@@]2(O)C(=O)C3=C(O)c4c(O)ccc(Cl)c4[C@@](C)(O)[C@H]3C[C@@H]12	1	10	13*	1	24	1	41*	15*
OC12ONC(c3ccccn3)C1N1CCC2CC1 (stereo not given)	5	1	18*	-5	1	2	34*	16*
O=C1C2CC(CN3CCCCC23)C2CCCCN12 (stereo not given)	/	0	-3	/	/	/	/	/
C/C1=C\[C@@H](C)C/C=C/[C@H]2[C@@H]3O[C@]3(C)[C@@H](C)[C@H]3[C@H](Cc4c[nH]c5ccccc45)NC(=O)[C@]32C(=O)/C=C/C(=O)[C@@H]1O	-2	-36	8.8*	1	10	6	-16	46*
COc1cc(C)c(CN2CC=C(c3ccc(F)cc3)CC2)cc1C	-2	2	0	-6	0	3	/	/
CCCNC(=O)N1[C@H]2CC[C@@H]1C(C(=O)OC)=C(c1cccc(Cl)c1)C2	-1	-1	-1	/	/	-3	/	/
Cc1ccc(-c2nc3ccc(Cl)cc3n2OC(=O)N(C)C)cc1	25	3	7.7*	1	-3	0	109*	41*
CC(=O)N[C@@H]1CC[C@@]2(O)[C@H]3Cc4ccc(O)c5c4[C@@]2(CCN3CC2CC2)[C@@H]1O5	1	0	-3	/	/	/	/	/
Cn1c(O)c(/C=C2\C=Nc3ccccc32)c(=O)n(C)c1=O	23	54*	0	3	20	-3	/	/	SENP1 conf=4;SENP1 kinetic=8
Cc1nn(Cc2ccccc2)c(C)c1C(=O)NC1CCCc2ccccc21 (stereo not given)	3	2	0	-2	-2	2	/	/
C=CC1CN2CCC1CC2C(O)c1ccnc2ccccc12 (stereo not given)	/	1	1	/	/	/	/	/
COc1cc2nc(CN3CC=C(c4ccccc4)CC3)[nH]c(=O)c2cc1OC	12	-40	22*	8	/	5	77*	61*
CCN[C@@H](C)Cc1cccc(C(F)(F)F)c1	0	-2	14*	/	/	/	12	6
